# Published values pooled from the literature.
# Lines come from different studies, so protocols differ.
# Target: Phosphatidylinositol 4,5-bisphosphate 3-kinase catalytic subunit beta isoform (PIK3CB, Homo sapiens, UniProt P42338)
SMILES,observed,action,technique,cell line,concentration,quantity,value
CCOCCn1cc(C(=O)Nc2ccc(-n3nc(-c4cccnc4)cc3C(F)(F)F)cn2)ccc1=O,cell-free assay,,competition with immobilised ligand,,1 µM,remaining binding,82%
CS(=O)(=O)Nc1cc(-c2ccc3ncnc(Nc4ccc(F)c(Cl)c4)c3c2)cnc1Cl,enzyme activity,inhibitor,FRET,,10 µM,inhibition,90 to 100%
Cc1ccc(C(=O)Nc2ccc(CN3CCN(C)CC3)c(C(F)(F)F)c2)cc1C#Cc1cnc2cccnn12,enzyme activity,inhibitor,,,23.5 nM,remaining activity,99%
CNc1cc(Oc2cc(C(=O)Nc3cc(N4CCN(C)CC4)cc(C(F)(F)F)c3)ccc2C)ncn1,target engagement in cells,inhibitor,chemoproteomics,Huh-7,1 µM,inhibition,-11.6%
COc1cc(-c2cc(-c3ccc(N4CCNCC4)cc3)cnc2C)cc(OC)c1OC,enzyme activity,inhibitor,,,1 µM,inhibition,6%
COc1cccc2c(NCc3ccccc3)nc(-n3c(N)nc4ccccc43)nc12,target engagement in cells,inhibitor,chemoproteomics,,20 mM,inhibition,5.6%
Nc1ncnc2occ(-c3ccc(NC(=O)Nc4cc(C(F)(F)F)ccc4F)cc3)c12,cell-free assay,inhibitor,,,20 µM,remaining signal,86%
O=C(N1CCS(=O)(=O)CC1)N1C[C@H](c2ccc(OC(F)(F)F)cc2)C[C@H](c2nc(C3CC3)no2)C1,cell-free assay,,competition with immobilised ligand,,1 µM,remaining binding,66%
CCCCNc1ncc2c(-c3ccc(F)cc3)nn(C[C@H]3CC[C@H](N)CC3)c2n1,target engagement in cells,inhibitor,chemoproteomics,,20 mM,inhibition,16.7%
